From ChEMBL document CHEMBL3861958, “Synthesis and anticholinesterase activity of coumarin-3-carboxamides bearing tryptamine moiety” (Eur J Med Chem, 2016)

Columns and labels:
[1] = target: Cholinesterase (Equus caballus, UniProt P81908); experiment: Inhibition of equine serum BuChE using butyrylthiocholine iodide as substrate measured for 2 mins by Ellman's method
In short: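 Ellman assay with equine serum BuChE (enzyme solution 2 U/mL added) in 0.1 M phosphate buffer pH 8.0 with DTNB. Compounds in 1:9 DMSO/ethanol, tested at four concentrations spanning 20–80% inhibition. Reaction started with butyrylthiocholine iodide (0.15 M stock). A412 followed for 2 min at 30 s intervals. IC50 read graphically from log concentration vs % inhibition. Quadruplicates.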

[2] = target: T1, Acetylcholinesterase (Electrophorus electricus, UniProt O42275); experiment: Inhibition of electric eel AChE using acetylthiocholine iodide as substrate measured for 2 mins by Ellman's method
[3] = target: T1, Acetylcholinesterase; experiment: Mixed-type inhibition of electric eel AChE using acetylthiocholine iodide as substrate measured for 2 mins by Lineweaver-Burk plot analysis
In short: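 Kinetics used electric eel AChE (type V-S, enzyme solution 2 U/mL added) under the Ellman conditions: 0.1 M phosphate pH 8.0, DTNB, A412. Initial velocities measured across varied acetylthiocholine concentrations at inhibitor 0, 0.069, 0.206 and 0.618 μM. 1/v plotted against 1/[S] (Lineweaver-Burk) to assign inhibition type. Ki taken from a secondary plot.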

Sequence of Cholinesterase (P81908 whole entry): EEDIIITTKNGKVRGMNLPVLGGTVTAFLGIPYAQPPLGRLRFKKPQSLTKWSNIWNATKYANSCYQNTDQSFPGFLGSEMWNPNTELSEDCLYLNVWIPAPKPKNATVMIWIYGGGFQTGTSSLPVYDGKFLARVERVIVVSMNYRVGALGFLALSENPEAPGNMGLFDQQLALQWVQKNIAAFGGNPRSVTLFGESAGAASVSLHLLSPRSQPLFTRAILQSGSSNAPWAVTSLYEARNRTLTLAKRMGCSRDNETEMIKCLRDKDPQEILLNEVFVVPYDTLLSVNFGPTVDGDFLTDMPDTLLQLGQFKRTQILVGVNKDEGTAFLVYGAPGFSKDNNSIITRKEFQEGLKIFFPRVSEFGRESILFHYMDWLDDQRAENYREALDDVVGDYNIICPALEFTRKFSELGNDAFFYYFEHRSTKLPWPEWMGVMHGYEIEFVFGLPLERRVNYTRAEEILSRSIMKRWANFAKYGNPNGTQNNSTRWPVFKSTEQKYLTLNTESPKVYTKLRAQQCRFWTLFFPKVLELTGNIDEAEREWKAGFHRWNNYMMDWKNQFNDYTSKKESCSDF
T1 sequence (O42275 whole entry): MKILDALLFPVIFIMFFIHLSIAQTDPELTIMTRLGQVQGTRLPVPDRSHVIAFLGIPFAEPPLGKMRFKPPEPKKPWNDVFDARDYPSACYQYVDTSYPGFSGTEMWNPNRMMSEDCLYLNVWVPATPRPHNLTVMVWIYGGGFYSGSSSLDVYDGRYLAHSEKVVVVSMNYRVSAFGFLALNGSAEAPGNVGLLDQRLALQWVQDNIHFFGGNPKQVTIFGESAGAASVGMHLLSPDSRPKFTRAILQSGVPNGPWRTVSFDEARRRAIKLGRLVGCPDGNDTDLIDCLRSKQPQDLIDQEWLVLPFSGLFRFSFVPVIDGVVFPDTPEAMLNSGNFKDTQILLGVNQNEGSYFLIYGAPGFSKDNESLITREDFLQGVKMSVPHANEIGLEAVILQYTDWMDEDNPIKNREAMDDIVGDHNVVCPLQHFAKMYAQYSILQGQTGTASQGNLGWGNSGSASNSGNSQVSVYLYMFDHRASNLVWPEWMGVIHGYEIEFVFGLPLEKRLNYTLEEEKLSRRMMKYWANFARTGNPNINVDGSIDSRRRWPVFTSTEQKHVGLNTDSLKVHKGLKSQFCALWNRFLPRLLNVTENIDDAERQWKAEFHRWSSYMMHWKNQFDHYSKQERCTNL

Compound | IC50 [1] | IC50 [2] | Ki [3]
COc1cccc2cc(C(=O)NCCc3c[nH]c4ccccc34)c(=O)oc12 | 20.1 µM | 2.8 µM | –
O=C(NCCc1c[nH]c2ccccc12)c1cc2ccccc2oc1=O | 50.5 µM | 5.9 µM | –
O=C(NCCc1c[nH]c2ccccc12)c1cc2ccc(OCc3ccc(F)cc3)cc2oc1=O | 29.7 µM | 0.16 µM | 490 nM
O=C(NCCc1c[nH]c2ccccc12)c1cc2ccc(OCc3ccc(Cl)c(Cl)c3)cc2oc1=O | > 100 µM | 31.5 µM | –
O=C(NCCc1c[nH]c2ccccc12)c1cc2ccc(OCc3ccc(Cl)cc3)cc2oc1=O | > 100 µM | 12.4 µM | –
O=C(NCCc1c[nH]c2ccccc12)c1cc2ccc(OCc3ccccc3Cl)cc2oc1=O | > 100 µM | 22.5 µM | –
CCCOc1ccc2cc(C(=O)NCCc3c[nH]c4ccccc34)c(=O)oc2c1 | > 100 µM | 18.7 µM | –
COc1ccc2cc(C(=O)NCCc3c[nH]c4ccccc34)c(=O)oc2c1 | 34.6 µM | 3.5 µM | –
O=C(NCCc1c[nH]c2ccccc12)c1cc2ccc(OCc3cccc(Cl)c3Cl)cc2oc1=O | > 100 µM | > 100 µM | –
O=C(NCCc1c[nH]c2ccccc12)c1cc2ccc(OCc3ccccc3)cc2oc1=O | 16.2 µM | 1.5 µM | –
O=C(NCCc1c[nH]c2ccccc12)c1cc2ccc(OCc3cccc(F)c3)cc2oc1=O | 27.8 µM | 2.5 µM | –
CCOc1ccc2cc(C(=O)NCCc3c[nH]c4ccccc34)c(=O)oc2c1 | > 100 µM | 43.8 µM | –
O=C(NCCc1c[nH]c2ccccc12)c1cc2cc(Br)ccc2oc1=O | > 100 µM | > 100 µM | –
O=C(NCCc1c[nH]c2ccccc12)c1cc2ccc(O)cc2oc1=O | > 100 µM | > 100 µM | –
O=C(NCCc1c[nH]c2ccccc12)c1cc2ccc(OCc3ccccc3F)cc2oc1=O | 27.5 µM | 2.5 µM | –
